How the values were obtained:
Assay type in all cases: cell-based
Jurkat cells [1] = experiment: MTT assay of Jurkat cells with 4 in the presence of inhibitors; settings: 4 (25 μM), 1 h; BAPTA/AM 20 μM
Summary of the method: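 Jurkat cells (1.0 × 10^5 cells/mL) in 10% FBS RPMI 1640 were preincubated with inhibitor for 30 min at 37 °C under 5% CO2, then given test compound (25 μM) for 1 h. After a further 4 h at 37 °C, 0.5% MTT in PBS was added. Formazan was dissolved overnight in 10% SDS/0.01 N HCl and absorbance read at 570 nm.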

[2] = system: mitochondrial membrane potential (ΔΨm) of Jurkat cells; experiment: Measurement of mitochondrial membrane potential; settings: 4 25 μM; CCCP 40 μM; DilC1(5) 500 nM
Summary of the method: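 Jurkat cells (2.0 × 10^5) in 10% FBS RPMI 1640 were preincubated with or without CCCP (40 μM) for 30 min at 37 °C under 5% CO2, then exposed to test compound (25 μM) for 1 h. ΔΨm was probed with DilC1(5) (500 nM). Confocal imaging recorded bright field, DilC1(5) emission and compound emission.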

[3] = system: Jurkat cells (T-lymphocyte leukemia); experiment: MTT assay of Jurkat cells
Summary of the method: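 Jurkat cells (2.0 × 10^5 cells/mL) were exposed to test compound ([…]) in 10% FBS/RPMI 1640 for 24 h at 37 °C under 5% CO2. After adding 0.5% MTT in PBS and incubating 4 h at 37 °C, formazan was dissolved overnight in 10% SDS/0.01 N HCl. Absorbance was read at 570 nm.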

[4] = system: intracellular Ca^2+ in Jurkat cells; experiment: Flow cytometry analysis of Jurkat cells stained with Rhod-2 or Rhod-4; settings: celastrol, Figure S7
Jurkat cells [5] = experiment: Methylene blue staining and TEM of Jurkat cells; settings: 4 25 μM 1 h; celastrol 1 μM 24 h
Summary of the method: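 Jurkat cells (3.0 × 10^6) received test compound (25 μM, 1 h, 37 °C) or celastrol (1 μM, 24 h). Cells were pelleted, washed in ice-cold PBS/0.1% NaN3/0.5% FBS and prefixed in 2.5% glutaraldehyde (4 °C, 40 min). Postfixing used 1% OsO4 (4 °C, 30 min), then agarose embedding and ethanol dehydration. Cells were resin-embedded (60 °C, 3 days) and cut into 150 nm sections for methylene blue light microscopy and TEM.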

## CC(=O)OCOC(=O)CN(CC(=O)OCOC(C)=O)c1ccccc1OCCOc1ccccc1N(CC(=O)OCOC(C)=O)CC(=O)OCOC(C)=O [BAPTA/AM, tetrakis(acetoxymethyl)-1,2-bis(2-aminophenoxy)ethane-N,N,N′,N′-tetraacetate]
Jurkat cells [1]
  Inhibition of cell death induced by 4 (MTT, microscopy): negligibly inhibits

## N#CC(C#N)=NNc1cccc(Cl)c1 [CCCP, Carbonyl cyanide 3-chlorophenylhydrazone]
[2]
  Mitochondrial membrane potential (ΔΨm), emission of DilC1(5): decrease in ΔΨm was also observed

## O=C(Nc1ccc2[nH]nc(-c3ccncc3)c2c1)[C@@H]1CCN(CC(=O)N2CCN(c3ccc(-c4ncccn4)cc3)CC2)C1 [SCH772984]
Jurkat cells [1]
  Inhibition of cell death induced by 4 (MTT, microscopy): negligible inhibition

## Oc1c2ccccc2c2c3c(cccc13)N=N2 [SP600125]
Jurkat cells [1]
  Inhibition of cell death induced by 4 (MTT, microscopy): negligible inhibition

## CN1CCN(CCCN2c3ccccc3Sc3ccc(C(F)(F)F)cc32)CC1 [TFP, trifluoperazine]
[3]; Homo sapiens, Jurkat, read-out: EC50, cell death of Jurkat cells
  EC50: ~50 µM
[3]; TFP with 4 (25 μM), data not shown
  Cooperative effects with 4 on cell death of Jurkat cells: negligible

## N#CC(=C(/N)Sc1ccccc1N)/C(C#N)=C(/N)Sc1ccccc1N [U0126]
Jurkat cells [1]
  Inhibition of cell death induced by 4 (MTT, microscopy): negligible inhibition

## CC1=C(O)C(=O)C=C2C1=CC=C1[C@@]2(C)CC[C@@]2(C)[C@@H]3C[C@](C)(C(=O)O)CC[C@]3(C)CC[C@]12C [celastrol]
[4]
  Change in mitochondrial Ca2+ concentration (Rhod-2): small change
Jurkat cells [5]
  Cytoplasmic vacuolization, TEM: vacuolization
  Cytoplasmic vacuolization, methylene blue staining: same intracellular morphological changes

From publication PMC7114882 (ACS Omega, 2020)
